“Also recorded” adds a separate entry of the source.
Assays:
ABHD6 = target: T1, ABHD6 (Mus musculus, UniProt Q8R2Y0); assay: Competitive ABPP; assay type: biochemical; details: for inhibition of ABHD6 by competitive ABPP: mouse brain membrane proteome, 30 min, Fig. 1b
T1 sequence (Q8R2Y0 1-336): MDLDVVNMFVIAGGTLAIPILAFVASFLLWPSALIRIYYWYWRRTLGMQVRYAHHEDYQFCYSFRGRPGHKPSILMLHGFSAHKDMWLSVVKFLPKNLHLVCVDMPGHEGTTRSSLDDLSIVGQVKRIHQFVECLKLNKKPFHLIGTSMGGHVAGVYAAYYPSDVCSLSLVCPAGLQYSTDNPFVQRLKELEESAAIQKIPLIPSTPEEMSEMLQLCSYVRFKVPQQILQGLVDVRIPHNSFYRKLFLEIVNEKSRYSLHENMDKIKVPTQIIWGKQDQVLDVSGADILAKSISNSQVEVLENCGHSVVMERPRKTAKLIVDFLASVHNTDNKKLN
Procedure, shortened: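 Mouse brain membrane proteome at 1 mg ml-1 in PBS, preincubated with test compound (1 nM to 10 μM) for 30 min at 37°C, then FP-rhodamine (2 μM final) for 30 min at room temperature. Quenched in SDS loading buffer and boiled 5 min at 90°C. Run on SDS-PAGE with in-gel fluorescence scanning; DMSO-only proteome served as control.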

MAGL [1] = target: T2, MAGL (Mus musculus, UniProt O35678); assay: Competitive ABPP; assay type: biochemical; details: for inhibition of MAGL by competitive ABPP: 30 min
T2 sequence (O35678 1-303): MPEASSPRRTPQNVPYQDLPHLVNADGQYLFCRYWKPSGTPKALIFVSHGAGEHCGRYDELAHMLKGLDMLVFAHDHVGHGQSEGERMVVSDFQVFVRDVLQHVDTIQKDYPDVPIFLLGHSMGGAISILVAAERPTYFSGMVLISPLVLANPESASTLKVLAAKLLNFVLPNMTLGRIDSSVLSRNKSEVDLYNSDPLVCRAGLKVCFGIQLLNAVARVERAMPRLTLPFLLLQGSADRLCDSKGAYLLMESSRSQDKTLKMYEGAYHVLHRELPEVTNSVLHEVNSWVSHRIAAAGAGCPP

FAAH [2] = target: T3, FAAH (Mus musculus, UniProt O08914); assay: Competitive ABPP; assay type: biochemical; details: for inhibition of FAAH by competitive ABPP: mouse brain membrane proteome, 30 min, Fig. 1b
T3 sequence (O08914 1-579): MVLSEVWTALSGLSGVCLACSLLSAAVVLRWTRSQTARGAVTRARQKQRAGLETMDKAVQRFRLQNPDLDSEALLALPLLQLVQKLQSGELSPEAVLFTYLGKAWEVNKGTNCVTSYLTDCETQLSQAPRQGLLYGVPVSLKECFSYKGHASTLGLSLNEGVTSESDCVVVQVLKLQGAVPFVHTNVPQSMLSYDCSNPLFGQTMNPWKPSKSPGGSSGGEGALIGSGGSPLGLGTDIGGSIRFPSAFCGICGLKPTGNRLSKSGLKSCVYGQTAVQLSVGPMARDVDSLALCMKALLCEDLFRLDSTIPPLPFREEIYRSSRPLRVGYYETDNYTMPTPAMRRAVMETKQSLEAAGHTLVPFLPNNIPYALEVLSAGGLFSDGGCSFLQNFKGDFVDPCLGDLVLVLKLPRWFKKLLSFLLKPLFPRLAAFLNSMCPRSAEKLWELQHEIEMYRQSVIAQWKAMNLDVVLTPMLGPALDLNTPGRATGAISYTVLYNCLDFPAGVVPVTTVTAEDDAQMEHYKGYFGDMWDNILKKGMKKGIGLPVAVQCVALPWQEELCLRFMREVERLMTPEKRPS
Procedure, shortened: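 Mouse brain membrane proteome (1 mg ml-1 in PBS) preincubated with test compound (1 nM to 10 μM) for 30 min at 37°C, then FP-rhodamine (2 μM final) for 30 min at room temperature, quenched, SDS-PAGE, in-gel fluorescence; DMSO control. kobs [I]-1: proteome with 0.01-15 μM for 10-40 min at 37°C, aliquots FP-rhodamine-labelled 2 min every 10 min; FAAH band density fit exponentially for pseudo-first-order constants.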

mice [3] = assay: Acetic acid writhing; assay type: in vivo, mouse
Procedure, shortened: (§1)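 Test compound was given in 4:1 v/v PEG300:Tween80 at 4 μl g-1: i.p. for tail immersion and acetic acid stretching; p.o. in PEG300 for formalin phase 1 (40 mg kg-1). Rimonabant was given in 18:1:1 saline:ethanol:alkamuls-620. Vehicle and rimonabant-pretreated groups were compared; mean ± SEM, n = 6-14 mice per group.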

mice [4] = assay: Rectal temperature; assay type: in vivo, mouse
Procedure, shortened: (§2)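 Measured as part of the cannabinoid tetrad test in mice. Test compound was dissolved in 4:1 v/v PEG300:Tween80 by vortexing, sonication and gentle heating, and given i.p. at 4 μl g-1 body weight; vehicle-only group as control. Rimonabant, where used, was given in 18:1:1 v/v/v saline:ethanol:alkamuls-620.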

mice [5] = assay: Locomotor activity; assay type: in vivo, mouse
Procedure, shortened: as §2

mice [6] = assay: Tail immersion test of acute thermal pain sensation; assay type: in vivo, mouse
Procedure, shortened: as §1

mice [7] = assay: Formalin test; assay type: in vivo, mouse
Procedure, shortened: as §1

[8] = system: brain levels of 2-AG, arachidonic acid, NAEs, MAGs; assay: Measurement of brain lipids in treated mice; assay type: in vivo, mouse
FAAH [9] = target: T3, FAAH; assay: FAAH activity of brain membranes from treated mice; assay type: in vivo
Procedure, shortened: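 Male C57Bl/6J mice (6-8 weeks, 20-26 g) dosed i.p. in 4:1 v/v PEG300:Tween80, with vehicle-only controls. Killed by decapitation under isoflurane 0.5-24 h later; brain hemisected and flash frozen, one half used for membrane proteomes. FAAH activity measured by gel competitive ABPP, FP-biotin ABPP-MudPIT and LC-MS oleamide hydrolysis. Means ± SEM, n = 3-5 mice per group.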

brain serine hydrolases = assay: Other brain serine hydrolase activities from treated mice; assay type: in vivo, mouse; details: 16 mg kg^-1, 4 h
Procedure, shortened: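 Male C57Bl/6J mice (6-8 weeks, 20-26 g) given 16 mg kg-1 i.p. in 4:1 v/v PEG300:Tween80 or vehicle alone. At 4 h, killed by decapitation under isoflurane; brain half flash frozen for protein work. Brain membrane proteomes underwent competitive ABPP with the biotinylated FP probe, then MudPIT identification of serine hydrolase activities relative to vehicle. n = 3-5 mice per group.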

CB2 receptors = CB2 receptors (Homo sapiens, UniProt P34972); assay: CB2 receptor binding assay, CB2 transfected CHO cell membranes; details: JZL184 0.0005-5 µM
Chain of CB2 receptors (P34972 whole entry): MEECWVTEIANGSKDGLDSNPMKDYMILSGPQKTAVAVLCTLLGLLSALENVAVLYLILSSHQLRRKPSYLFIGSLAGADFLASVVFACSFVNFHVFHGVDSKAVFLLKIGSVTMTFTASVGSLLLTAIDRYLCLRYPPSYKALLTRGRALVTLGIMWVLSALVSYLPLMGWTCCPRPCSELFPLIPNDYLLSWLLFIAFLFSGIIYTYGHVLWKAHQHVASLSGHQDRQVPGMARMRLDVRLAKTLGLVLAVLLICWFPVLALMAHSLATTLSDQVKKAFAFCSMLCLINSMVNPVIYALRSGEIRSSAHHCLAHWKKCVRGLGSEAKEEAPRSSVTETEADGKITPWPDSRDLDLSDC

mice [10] = assay: Catalepsy bar test and overt behaviour; assay type: in vivo, mouse
Procedure, shortened: as §2

[11] = Time course of JZL184 in mouse brain; assay type: in vivo; details: C57Bl/6J
CB1 receptors = assay: CB1 receptor binding assay, cerebellar membranes; details: JZL184 0.001-10 µM
[12] = system: interstitial brain levels of 2-AG and AEA; assay: In vivo microdialysis, nucleus accumbens, neuronal depolarization; design: species or system mouse; details: 10 mg kg^-1 i.p.
Procedure, shortened: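 Male C57Bl/6 mice received test compound at t = -60 min. Dialysate was sampled from nucleus accumbens. Depolarization was by perfusion with high potassium/calcium artificial CSF at t = 0-90 min. […] Mean ± SEM; n = 8 treated, 6 vehicle.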

MAGL [13] = target: T2, MAGL; assay: MAGL activity of brain membranes from treated mice; assay type: in vivo; details: 16 mg kg^-1 i.p., 4 h
[14] = mouse brain membrane proteome, Fig. 1b
[15] = rimonabant 3 mg kg^-1 pre-treatment
[16] = 16 mg kg^-1 i.p., wild-type / CB1+/+ mice
[17] = brain membrane proteome, FP-rhodamine labeling

O=C(Oc1ccc([N+](=O)[O-])cc1)N1CCN(C(c2ccc(F)cc2)c2ccc(F)cc2)CC1 [WWL152]
inhibition of ABHD6 by competitive ABPP (ABHD6): preserve potency | inhibition of MAGL by competitive ABPP (MAGL [1]; [14]): preserve potency | inhibition of FAAH by competitive ABPP (FAAH [2]): greatly reducing activity for FAAH

Cc1c(C(=O)NN2CCCCC2)nn(-c2ccc(Cl)cc2Cl)c1-c1ccc(Cl)cc1 [rimonabant, reference compound]
blockade of JZL184 effect in acetic acid writhing test (mice [3]; [15]): blocked | blockade of hypothermic effect of JZL184 (mice [4]; [15]): completely blocked | effect of rimonabant on its own on movement (mice [5]; rimonabant 3 mg kg^-1): significant reductions in movement | blockade of JZL184-induced immobility (mice [5]; [15]): partial blockade | blockade of JZL184 effect in tail immersion test (mice [6]; [15]): blocked | blockade of JZL184 effect in formalin test (mice [7]; [15]): blocked

CN(Cc1cccc(-c2ccncc2)c1)C(=O)Oc1ccc([N+](=O)[O-])cc1 [WWL98]
inhibition of ABHD6 by competitive ABPP (ABHD6): inhibited | inhibition of MAGL by competitive ABPP (MAGL [1]; [14]): inhibited | inhibition of FAAH by competitive ABPP (FAAH [2]): inhibited

COc1ccc(C(O)(c2ccc(OC)cc2)C2CCN(C(=O)Oc3ccc([N+](=O)[O-])cc3)CC2)cc1 [JZL175]
selectivity for MAGL over FAAH and ABHD6 by competitive ABPP (MAGL [1]; [14]): exhibited selectivity for MAGL over both FAAH and ABHD6

NC(=O)c1cccc(-c2cccc(OC(=O)NC3CCCCC3)c2)c1 [URB597, reference compound]
brain 2-AG or arachidonic acid levels ([8]; URB597 10 mg kg^-1 i.p.): without altering | brain anandamide and other NAEs ([8]; URB597 10 mg kg^-1 i.p.): significant elevations | brain FAAH activity (FAAH [9]; URB597 10 mg kg^-1 i.p.): completely inhibited

O=C(Oc1ccc([N+](=O)[O-])cc1)N1CCC(C(O)(c2ccc3c(c2)OCO3)c2ccc3c(c2)OCO3)CC1 [JZL184]
effect on other brain serine hydrolases by ABPP-MudPIT (brain serine hydrolases): none of the other ∼40 brain serine hydrolases profiled by ABPP-MudPIT were significantly affected | interaction with CB2 receptors (radioligand displacement) (CB2 receptors): did not interact | catalepsy in the bar test (mice [10]; 16 mg kg^-1 i.p.): did not, however, induce catalepsy; also recorded: did not develop catalepsy | overt posture and appearance (spontaneous limb splaying) (mice [10]; JZL184-treated mice): appeared generally normal | half-life [11]: ~7 h | antinociception in acetic acid writhing test (mice [3]; 16 mg kg^-1, 2 h): significant analgesic activity; also recorded: antinociceptive effects | concentration at which inhibition of ABHD6 is observed by competitive ABPP (ABHD6; 30 min preincubation): 10 µM | hypothermia in CB1^-/- mice (mice [4]; 16 mg kg^-1 i.p., CB1^-/- mice): did not produce significant hypomotility, hypothermia, or analgesia | hypothermia (mice [4]; [16]): significant hypothermia | interaction with CB1 receptors (displacement of 3H-rimonabant) (CB1 receptors): did not interact | blockade of MAGL activity by competitive ABPP (MAGL [1]; as low as 50 nM JZL184, 30 min preincubation): Near-complete blockade | kobs [I]^-1 for MAGL (MAGL [1]; [17]): 4400 M⁻¹ s⁻¹ | hypomotility in CB1^-/- mice (mice [5]; 16 mg kg^-1 i.p., CB1^-/- mice): did not produce significant hypomotility, hypothermia, or analgesia | hypomotility (mice [5]; [16]): hypomotility | antinociception in tail immersion test (mice [6]; 16 mg kg^-1 i.p., 2 h, wild-type / CB1+/+ mice): significant analgesic activity; also recorded: antinociceptive effects | elevation of brain 2-AG above control levels ([8]; 16 mg kg^-1 i.p., for at least 8 h): 7-9 fold | elevation of brain 2-AG (summary statement) ([8]; administration to mice): 8 fold | elevation of brain 2-AG levels above baseline ([8]; higher doses (up to 40 mg kg^-1 i.p.), 4 h): 8-10 fold | period for which elevated brain 2-AG levels were maintained ([8]; single dose): at least 8 h | baseline interstitial levels of 2-AG (before depolarization) ([12]; 1 h prior to depolarization): did not observe changes | interstitial brain levels of 2-AG following neuronal depolarization ([12]; nucleus accumbens): dramatically elevated | interstitial brain levels of AEA ([12]; nucleus accumbens): did not affect; also recorded: no significant alteration | inhibition of brain FAAH by ABPP-MudPIT (FAAH [9]; 16 mg kg^-1, 4 h): partial inhibition | brain FAAH blockade, maximum at any time point (FAAH [9]; 16 mg kg^-1 i.p., 0.5-24 h): ≤ 70% | blockade of brain MAGL activity (competitive ABPP, ABPP-MudPIT) (MAGL [13]): near-complete blockade | residual brain 2-AG hydrolysis activity (MAGL [13]): 15 % of control | antinociception in formalin test, phase 1 (mice [7]; 40 mg kg^-1 p.o.): antinociceptive effects | antinociception in formalin test, phase 2 (mice [7]; 40 mg kg^-1 p.o.): antinociceptive effects | analgesic activity in formalin test (mice [7]; text: 16 mg kg^-1, 2 h): significant analgesic activity | concentration at which inhibition of FAAH is observed by competitive ABPP (FAAH [2]; 30 min preincubation): 10 µM | kobs [I]^-1 for FAAH (FAAH [2]; [17]): 13 M⁻¹ s⁻¹

COc1ccc(C(c2ccc(OC)cc2)N2CCN(C(=O)Oc3ccc([N+](=O)[O-])cc3)CC2)cc1 [WWL162]
inhibition of ABHD6 by competitive ABPP (ABHD6): preserve potency | inhibition of MAGL by competitive ABPP (MAGL [1]; [14]): preserve potency | inhibition of FAAH by competitive ABPP (FAAH [2]): greatly reducing activity for FAAH
